An excerpt weighted towards active compounds, which were near 2% of everything screened.
Bfl-1 A1 inh: inhibitors of the anti-apoptotic protein A1, read as caspase activation; caspase activation, % (test concentration not listed); MEF A1-2A-BIM cells, Caspase-Glo 3/7 luminescence, 3 h; percent of clofoctol response, vehicle zero; 330,000 compounds, 0.066% hits;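 active = over half of replicate activation scores above 10%, or exactly half above 10 with the replicate mean above 10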
MC4R barr agon: activates human MC4R beta-arrestin recruitment. P32245. U2OS MC4R beta-arrestin complementation, luminescence; percent of melanotan II response, DMSO zero. activation, % at 8.9 µM. 360,000 compounds, 0.98% hits;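 active = activation above a per-plate cutoff, the mean activation of sample wells on that plate plus 3 SD, cut at about 8% in these data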
Target sequence (P32245 whole entry, looked up): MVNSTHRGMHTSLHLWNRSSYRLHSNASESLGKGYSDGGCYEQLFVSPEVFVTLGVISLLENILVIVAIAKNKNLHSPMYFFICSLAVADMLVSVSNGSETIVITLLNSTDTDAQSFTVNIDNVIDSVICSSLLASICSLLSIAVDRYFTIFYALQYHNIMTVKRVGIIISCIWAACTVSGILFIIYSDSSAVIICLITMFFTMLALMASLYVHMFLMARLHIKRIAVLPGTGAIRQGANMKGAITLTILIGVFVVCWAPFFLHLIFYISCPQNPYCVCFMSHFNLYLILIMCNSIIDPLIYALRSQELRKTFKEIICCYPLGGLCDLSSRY
XBP1 UPR activ: activators of adaptive arm of unfolded protein response (XBP1). CHO-XBP1 luciferase reporter, IRE1-XBP1 UPR activation, luminescence; percent of tunicamycin response, DMSO as zero. activation, % at 20 µM. 330,000 compounds, 0.33% hits;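 active = versus positive control, 20 µM dose yields 30% or more activation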;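 also: 100% = tunicamycin at 10 µg/mL and 0% = DMSO only wells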
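Material: CHO cell line with stable XBP1 luciferase reporter; buffer or medium: F12 medium containing 10% fetal bovine serum; compound: single point, 20 µM final compound, 1% DMSO; incubation: 6 h treatment, 37 °C; measured by: glow luminescence from Steady-Glo reagent; evaluation: activation, % of tunicamycin; control set: tunicamycin high, DMSO low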
UPR CHOP act: apoptotic UPR (CHOP) activation. CHO-CHOP luciferase reporter, luminescence; percent of tunicamycin response over DMSO baseline. activation, % at 10 µM. 330,000 compounds, 0.34% hits;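 active = at 10 µM dose, activation of 40% or more, normalized to positive control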;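 also: 100% = tunicamycin at 10 µg/mL and 0% = DMSO alone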
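Test system: CHO-CHOP cells, stable luciferase reporter of PERK-eIF2a-CHOP signalling | Quantity: 500 CHO-CHOP cells per well | Buffer or medium: F12 plus 10% serum | Compound dosing: 10 µM single point, 0.5% DMSO | Schedule: 6 h compound treatment, 37 °C | Signal: Luciferase luminescence | Control set: Tunicamycin high control, DMSO low control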
MC4R antag cAMP: human MC4R antagonism in cAMP assay; AID 540295; MC4R-expressing cells, MTII-stimulated cAMP, LANCE TR-FRET; inhibition, % at 6.5 µM; 360,000 compounds, 0.48% hits;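 active = inhibition above its plate's cutoff, the mean of tested wells on that plate plus 3 SD, cut at about 29% in these data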;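 also: 0% = Melanotan II alone and 100% = Melanotan II plus saturating MCL0020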
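system = U2OS cells with stable human MC4R expression | also added = Melanotan II challenge after compound preincubation | dosing = one concentration, 6.5 µM nominal | incubation = compound 30 min, challenge 1 h, detection 1 h | measured by = TR-FRET with Eu-cAMP and labeled anti-cAMP, 671 nm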
MC4R barr conf: human MC4R beta-arrestin agonism confirmation. shares compounds with MC4R barr agon. U2OS MC4R beta-arrestin recruitment, luminescence; scaled DMSO 0%, Melanotan II 100%. activation, % at 8.9 µM. 2,400 compounds, 31% hits;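 active = mean activation across replicates above the hit cutoff set in the earlier primary screen, cut at about 8% in these data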
MOR DOR agonist: OPRM1-OPRD1 heterodimer agonism counter-screen; U2OS PathHunter beta-arrestin, beta-gal luminescence; percent of deltorphin B response, DMSO zero; 2,400 compounds, 5.8% hits; activation, % at 9.2 µM; shares compounds with MC4R barr agon;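 active = mean activation across replicates exceeds the hit threshold derived in the earlier primary screen, cut at about 18% in these data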;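 also: 100% = deltorphin B at 0.9 µM final and 0% = DMSO alone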
Numbers without * were called inactive; · = not tested or not shown.

SMILES | Bfl-1 A1 inh | MC4R barr agon | XBP1 UPR activ | UPR CHOP act | MC4R antag cAMP | MC4R barr conf | MOR DOR agonist
O=C1C(CCc2ccccc2)ON=C(c2cnccn2)N1Cc1ccc(F)cc1 (centres undefined) | · | 1 | · | · | 13 | · | ·
COc1cccc(-c2ccc(C#N)c(SCC(=O)NCc3ccco3)n2)c1 | 0 | 19* | -2 | -2 | 2 | -3 | 17
O=C(CCN1C(=O)/C(=C/c2cccs2)SC1=S)Nc1cccc(O)c1 | -1 | 3 | -2 | 2 | -5 | · | ·
O=[N+]([O-])c1ccc(N=Nc2c(O)[nH]c3ccc(F)cc23)cc1 | -1 | 18* | 17 | 8 | 10 | 10* | 1
Cc1nc2c(sc(=S)n2Cc2ccco2)c(=O)n1CC(=O)Nc1cc(F)ccc1F | 1 | 12* | -3 | 8 | 9 | 6 | 4
OC[C@@H]1CN(Cc2ccncc2)C[C@H](n2cnc3c(NC4CCCC4)ncnc32)O1 | · | 0 | · | · | -2 | · | ·
CC(C)CN(C(=O)CN(C)C(=O)Cc1c(F)cccc1Cl)c1c(N)n(CC(C)C)c(=O)[nH]c1=O | · | 1 | · | · | 1 | · | ·
CC(Sc1cnc2ccccc2n1)C(=O)O (centres undefined) | 0 | -1 | 0 | -1 | 25 | · | ·
CC1CCC(NC(=O)C2CCC(CNS(=O)(=O)c3ccc4c(c3)C(C)(C)C(=O)N4C)CC2)CC1 (centres undefined) | · | 0 | · | · | 3 | · | ·
CCN1/C(=C/c2ccc3cc(C)ccc3[n+]2CC)Sc2cc(C)c(C)cc21 | · | 29* | 6 | 20 | -11 | 79* | 11
CCCS(=O)(=O)NC(=O)C1(C)CCN(C(=O)c2cccc(C(F)(F)F)c2)C1 (centres undefined) | · | 0 | · | · | 3 | · | ·
COc1ccc(-c2nsc(SCC(=O)Nc3cc(C)on3)n2)cc1 | 2 | 17* | -1 | -1 | 6 | -1 | 7
CCC(C)c1ccc(NC(=S)NC2CCN(Cc3ccccc3)CC2)cc1 (centres undefined) | 2 | 15* | -2 | 0 | 13 | 22* | 14
CC(=O)Nc1ccc(NC(=O)c2cc(-c3ccc(C)c(C)c3O)n[nH]2)cc1 | 0 | 9.7* | 10 | 5 | -4 | 4 | 2
Cc1ccc2nc(-c3ccc(NC(=O)C(C)N4C(=O)c5ccccc5C4=O)cc3)sc2c1 (centres undefined) | 0 | 7 | 6 | 5 | 11 | · | ·
Cc1nn(CCCC(=O)NCCCN2CCN(C)CC2)c(=O)c2c1sc1ccccc12 | 0 | -2 | 0 | -1 | 9 | · | ·
Cc1ccc(NC(=O)c2ccc(NCC3CCCO3)c([N+](=O)[O-])c2)cc1Cl (centres undefined) | 8.2* | 34* | 11 | 0 | -2 | 13* | 21*
Cc1ccc(OCC(=O)Nc2sc3c(c2C#N)CCC3)cc1 | -1 | 11* | 4 | 4 | 3 | 1 | 3
CCc1nc2c(OCC(=O)C(C)(C)C)cccn2c1N(C)C(=O)COc1ccccc1 | · | -1 | · | · | -1 | · | ·
CSc1ncccc1C(=O)OCC(=O)N(C)Cc1ccc(C)cc1 | · | -1 | · | · | 3 | · | ·
O=C(COC(=O)/C=C/c1cccs1)Nc1ccc2ccccc2c1 | 0 | 16* | -2 | 0 | 7 | 3 | 7
O=C(Nc1cccc(Br)c1)c1ccc(CSc2ccccc2)cc1 | -1 | 3 | 0 | 3 | 0 | · | ·
Cc1cc(C)cc(OCC(=O)NNC(=O)CC(C)c2ccccc2)c1 (centres undefined) | · | -1 | · | · | 4 | · | ·
C/C(=N\Nc1ccc(S(N)(=O)=O)cc1[N+](=O)[O-])c1ccc2c(c1)OCO2 | · | 13* | · | · | 11 | 4 | 5
O=C1NC2(NN1c1ccccc1)C1CC3CC(C1)CC2C3 (centres undefined) | 0 | 18* | 3 | -2 | 15 | 3 | 5
SMILES | Bfl-1 A1 inh | MC4R barr agon | XBP1 UPR activ | UPR CHOP act | MC4R antag cAMP | MC4R barr conf | MOR DOR agonist
CCC(=O)N1CCCC1(C)C(=O)Nc1ccc2nc(C)ccc2c1 (centres undefined) | · | -2 | · | · | -2 | · | ·
Cc1noc(C)c1C(=O)OC(C)C(=O)c1ccc(C(C)(C)C)cc1 (centres undefined) | · | -1 | · | · | 12 | · | ·
COc1cccc(-c2cc(NC(C)=O)c3ncc(-c4ccc(OC)c(OC)c4)n3c2)c1 | · | 17* | · | · | 6 | 11* | 3
COc1ccc(S(=O)(=O)N(C)CC(=O)Nc2ccc(C(F)(F)F)cc2)cc1Cl | 0 | 17* | -1 | -1 | 4 | 5 | 8
COC(=O)c1ccc(CNC(=O)c2ccccc2C(=O)NCC2(CBr)OCCO2)cc1 | · | -3 | · | · | -5 | · | ·
CCOC(=O)c1c(NC(=O)C2COc3ccccc3O2)sc2c1CCN(Cc1ccccc1)C2 (centres undefined) | 1 | 0 | -2 | 4 | 2 | · | ·
O=C(CSc1nc(CCC2CCCC2)nc2ccccc12)NCc1ccc2c(c1)OCO2 | 0 | 20* | 3 | 0 | 25 | 3 | 6
COc1ccc(-c2cc(-c3ccccc3)nc(Cl)n2)cc1OC | 0 | 13* | 1 | -1 | -3 | 7 | 5
CCOc1cc(S(=O)(=O)NC2CCCC2)ccc1Cl | 1 | 3 | 0 | -3 | 12 | · | ·
Cc1ccc(CSCC(=O)N/N=C/c2ccc(OCC(=O)Nc3ccc(C)cc3)cc2)cc1 | 0 | 16* | -1 | -2 | 4 | 4 | 5
Cc1ccc(CNC(=O)Cn2c(=O)c3sccc3n(Cc3ccc([N+](=O)[O-])cc3)c2=O)cc1 | 0 | 14* | 0 | 2 | 15 | -3 | 3
CCOc1ccc(S(=O)(=O)N2CCC(C(=O)N3CCN(c4ccccc4)CC3)CC2)cc1 | 0 | 4 | -3 | 1 | -4 | · | ·
CCCCCOc1ccc(/C(C)=N/NC2=NCCN2)cc1 | 1 | 5 | 3 | 3 | 9 | · | ·
COc1ccc(-c2cnc3c(NC(C)=O)cc(-c4ccc(S(C)(=O)=O)cc4)cn23)cc1OC | · | 11* | · | · | 5 | 9.8* | 3
CC1(C(=O)NS(=O)(=O)c2cccc(OC(F)F)c2)CCN1C(=O)C1CCCCC1 (centres undefined) | · | 2 | · | · | 7 | · | ·
O=[N+]([O-])c1cnc(Sc2ccncn2)c([N+](=O)[O-])c1 | · | -1 | · | · | 14 | · | ·
COCCNC(=O)C1CCCN(C(=O)COc2ccc(C(C)(C)C)cc2)CC1 (centres undefined) | · | -1 | · | · | -3 | · | ·
COc1ccc(-c2cc(NC=O)c3ncc(-c4cnn(C)c4)n3c2)cc1 | · | 14* | · | · | -2 | 9.6* | 1

From PubChem BioAssay
